Test: Toxicity liver stage against HepG2, at 10uM
Type: cell-based
Set-up: test concentration 10 uM, cell line HepG2-A16-CD81EGFP
Details: human, HepG2-A16-CD81EGFP cells; read-out: INHIBITION
In short: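 Uninfected HepG2-A16-CD81EGFP cells, 3 × 10^3 per well, 1536-well, plated on prespotted compound at 10 μM final, parasite-free screening media added to match infected plates; puromycin 10 μM positive, DMSO 0.5% negative; run in parallel with 48 h PbLuc assay at 37 °C, 5% CO2; viability by CellTiter-Glo luminescence, normalized to controls.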

Structure (SMILES)	cytotoxicity at 10 µM
CN1CCOC[C@H]1c1nc(-c2ccc(F)cc2F)c[nH]1	-5.66%
COCCNC(=O)c1cccnc1Oc1ccc(Cl)cc1	6.99%
CSCC[C@H](NC(=O)Cn1ccc2c(Br)cccc21)C(=O)O	-2.94%
Cc1cc(C(=O)NCc2cc(C)oc2C)no1	-9.98%
Cc1cc(C(=O)N2CC[C@@H]3CN(C)S(=O)(=O)[C@@H]3CC2)no1	-7.55%
CCC(=O)N1CCC2(CC1)CC(CC(=O)NC1CC1)c1ccccc1O2 (centres undefined)	2.64%
O=C1COC2(CCN(Cc3ccco3)CC2)CN1Cc1cccnc1	-4.25%
CS(=O)(=O)N1CC(c2nc[nH]n2)c2cc(C(=O)NC3CCCC3)ccc21 (centres undefined)	-131%
CCS(=O)(=O)N1C[C@H]2CN(Cc3ccc(OC)cc3)C(=O)[C@H]2C1	-1.34%
CC(C)Nc1ncnc2c1CCN(C(=O)[C@H]1CCCO1)CC2	-0.685%
O=C(Nc1ccccc1)N1CCC2(CC(=O)N(c3ccsc3)C2)C1 (centres undefined)	2.58%
Cc1ccoc1C(=O)N1CCO[C@H]2[C@H](OCc3ccncc3)CC[C@@H]21	9.06%
COc1cc2nc(C)n(CC(=O)NCCCN(C)C)c(=O)c2cc1OC	2.11%
O=C1CC2(CCN(S(=O)(=O)C3CC3)C2)CN1c1cncnc1 (centres undefined)	-11.9%
CCn1nnc2c1C(COC)CN(C(=O)COc1ccccc1)C2 (centres undefined)	-17.1%
O=C([C@@H]1CCO[C@@H]2CCN(Cc3cccnc3)C[C@H]21)N1CCCCO1	-1.17%
COc1cccc(Cn2cc(N3C(=O)[C@H]4CCCC[C@H]4C3=O)cn2)c1	-11.9%
O=C(Cc1ccccc1)N1CCC(c2nnc(-c3ccccn3)o2)CC1	2.83%
Cc1cc(C(F)(F)F)nc(C2CCN(C(=O)CO)CC2)n1	-2.14%
CNc1cncc(C2CCCN2C(=O)CCn2ccnc2)n1 (centres undefined)	3.91%
COc1ccccc1CC(=O)N1CCN(Cc2ccco2)C[C@@H]1C	2.08%
COCC(=O)N1CC(c2ccnc(Nc3cc(C(F)(F)F)ccn3)n2)C1	11.2%

Structure (SMILES)	cytotoxicity at 10 µM
Cc1nnc(Nc2cccc(C3CCN(Cc4ncc[nH]4)CC3)n2)s1	-24%
CCc1cc(C(=O)N2Cc3ccccc3OC3(CCOCC3)C2)on1	-9.54%
Cc1sc2c(C3CCCN(C(C)C)C3)nc(C)n2c1C (centres undefined)	-13.8%
Cc1nc(C)c(C(=O)N2CCc3nc4sc(C)cc4c(=O)n3CC2)o1	-9.31%
CN1CCC(CN(C)C(=O)c2cc(C3CCCN3C)ccn2)CC1 (centres undefined)	-28.3%
Cc1noc(C)c1-c1cccc(CC2CCN(C(=O)c3cscn3)C2)n1 (centres undefined)	-6.66%
O=C(c1ccccn1)N1CCC(Cc2cnc3[nH]ccc3c2)CC1	-7.75%
Cn1cc(C(=O)N2CCCC(Cc3cnccn3)C2)cn1 (centres undefined)	-8.16%
CCOc1ccc(N(CCC#N)C(=O)c2ccnc(SC)c2)cc1	-2.6%
CN(C)S(=O)(=O)c1ccc(F)c(NC(=O)COCC2CC2)c1	3.71%
O=C(c1cc(C2CCCC2)no1)N1CCCCC1	-3.05%
CC(C)Cn1ccnc1CNC(=O)NC(C)c1nccs1 (centres undefined)	-14.3%
Cc1nc(NS(=O)(=O)c2cc(Br)ccc2C)no1	1.68%
NS(=O)(=O)c1ccc(NCc2ccco2)c2ncccc12	-153%
CN(Cc1csc2ccccc12)C(=O)NC1CCS(=O)(=O)C1 (centres undefined)	-42.1%
Cc1ccc(C(=O)NCC(O)CN2CCCC2=O)cc1Cl (centres undefined)	-8.69%
Cc1cc(C)n(CC2CCN(CC(O)Cn3cccn3)CC2)n1 (centres undefined)	-5.58%
COCCC1(CNC(=O)Nc2ccc(-n3ccnn3)cc2)CCC1	-0.677%
Cc1nc(S(=O)(=O)NCCC(=O)NCc2ccsc2)cn1C	3.68%
Cc1cc(S(=O)(=O)N2CCCc3cc(Cl)ccc32)sc1C(=O)O	-16%
CCN(CC(=O)NC)C(=O)c1cc(-c2cccc(Cl)c2)no1	8.5%
O=S(=O)(Cc1ccccc1F)Cc1nnnn1C1CC1	-16.5%

Structure (SMILES)	cytotoxicity at 10 µM
CCN(CC)S(=O)(=O)NCCc1cc(C)ccc1OC	-2.64%
CC1CN(C(=O)c2ccc(=O)n(C)c2)c2ccccc2NC1=O (centres undefined)	-2.09%
Cc1cc(C)cc(OCCCn2nc3ccccn3c2=O)c1	3.95%
CC(=O)NCCc1ccc(S(=O)(=O)Nc2cc(F)ccc2C)s1	-13.6%
CC(CO)(NC(=O)NCc1ccc(Br)s1)C1CC1 (centres undefined)	4.68%
Cc1cncc(NC(=O)c2ccc(CN3CCC(CO)CC3)cc2)c1	19%
CCCS(=O)(=O)NC(=O)c1ccc(Br)o1	-6.11%
O=C(Nc1ccccc1Oc1cccc(F)c1)C1CCS(=O)(=O)C1 (centres undefined)	2.64%
CCc1ccc(CC)c(NCC(=O)N2CCCC(NC(C)=O)C2)c1 (centres undefined)	-5.87%
CCOCC(O)CN1CCN(C(=O)c2cccc(F)c2)CC1 (centres undefined)	-11.1%
Cc1ccc2c(c1)[C@@H](CC(=O)N1CCN(C)CC1)CCO2	-11.1%
CCC(CO)N(Cc1ccco1)C(=O)c1sccc1NC(C)=O (centres undefined)	3.36%
COc1ccc2c(c1)OCC(CNC(=O)c1cc(C(C)C)on1)C2 (centres undefined)	0.0723%
Cc1ccc(F)c(C(=O)N2C[C@@H](C(=O)O)[C@H](c3ccccc3)C2)c1Cl	-6.06%
Cc1cccc(CNC2CC(=O)N(CCc3cccc(Cl)c3)C2)n1 (centres undefined)	-134%
Cc1nc(N(C)C)nc(N2CCC3(CC2)CNC(=O)O3)c1C	14.9%
CN(C)Cc1nnc(C2CCN(c3ncccn3)CC2)n1C1CC1	-1.26%
CCn1c(N)nc2cc(C(=O)NCCc3nnc(C)s3)cnc21	-2.46%
Cc1ccc2cc(C3(O)CCN(C)CC3)ccc2n1	-0.432%
COCc1noc(CC2CN(c3ncnc4sc(C)c(C)c34)CCO2)n1 (centres undefined)	-0.649%
O=C(c1ncccc1O)N1CCc2c(nc(-c3ccncc3)[nH]c2=O)C1	-0.918%
CN(CC(=O)N1CCOCC(CO)C1)Cc1ccc(F)cc1 (centres undefined)	-2.82%

Structure (SMILES)	cytotoxicity at 10 µM
CC(C)N(C)S(=O)(=O)c1ccc2c(c1)CCN(C(=O)c1ccccn1)C2	10.3%
Fc1cccc(C2CCCCN2Cc2nc(-c3cnccn3)no2)c1 (centres undefined)	-3.02%
COc1cc(C(=O)N2CC[C@@H](NC(=O)c3ccccn3)[C@H](O)C2)ccn1	0.894%
COc1ccc(OCc2cc(C(=O)N3CC=CC3)n[nH]2)c(Cl)c1	7.26%
Cc1nnc2sc(-c3cc(C(C)C)n[nH]3)nn12	-7.88%
CCC(=O)N1CCN(c2cc(-n3cnc(C)c3C)nc(C)n2)CC1	-4.56%
CN(Cc1ccc2nsnc2c1)C(=O)CCc1cc2n(n1)CCCNC2	-4.62%
O=C(Cc1cnccn1)N1CCC(c2nccn2CC2CC2)CC1	-7.54%
O=C(O)C1(O)CCN(c2ccc3cccc(Cl)c3n2)CC1	4.57%
COCCN(C)C[C@@H]1CN(C(=O)c2c(C)cccc2OC)C[C@@H]1CO	-4.26%
CC(NC(=O)Cc1cccs1)c1nnc2n1CCC2 (centres undefined)	-7.56%
Cn1cnc(S(=O)(=O)NCCCN2CCCCCC2=O)c1Cl	-15.6%
CC(C)c1ccc(OCCNC(=O)N2CCS(=O)(=O)CC2)cc1	-5.54%
CCOc1ccccc1CNC(=O)N1CCC(Cc2cnn(C)c2)C1 (centres undefined)	-7.3%
CC(C)c1nnc2n1CCN(CC(=O)N1CCc3sccc3C1)C2	-10.4%
Cc1nc(C)n(CC2CCCCN2Cc2nc(-c3ccco3)no2)n1 (centres undefined)	-10.6%
CC(C)c1nc2c(n1C)CCN(CC(=O)Nc1nncs1)C2	-10.1%
CC(C)c1nnc2n1CCN(C(=O)c1ccc3c(c1)CCC3)C2	-10.7%
COc1ccccc1NC(=O)NCCCn1nc2ccccn2c1=O	-18%
Cc1cc(C2CCCN2Cc2nc3ccccc3o2)on1 (centres undefined)	-17%
O=C1COc2ccc(C(=O)N3CCCC(n4ccnc4)C3)cc2N1 (centres undefined)	-13.5%
Cc1cn2nc(N3CCCC3Cn3cccn3)sc2n1 (centres undefined)	-18.1%

Structure (SMILES)	cytotoxicity at 10 µM
Cc1ccc(N2CCCC(NCc3ccc(Cl)o3)C2)nn1 (centres undefined)	-6.83%
CN(Cc1ccc(-n2ccnc2)cc1)CC1CCCN1c1cccnn1 (centres undefined)	-6.21%
Cc1nc2c(c(C)c1CC(=O)NCc1ccc(F)cc1)c(=O)[nH]n2C	-15.9%
CC(=O)N(Cc1ncc(C)o1)C1CCN(Cc2csc(C)n2)C1 (centres undefined)	-15.8%
CC(C)c1nccn1C1CCCN(C(=O)c2ccsc2)C1 (centres undefined)	-5.2%
CC(C)c1nnc2n1CCN(C(=O)c1ccc(Cn3cccc3)cc1)C2	-4.28%
Cc1cc(C)n(C2CCCN(C(=O)c3ccn(C)c(=O)c3)C2)n1 (centres undefined)	-5.72%
c1ccc(-n2nnnc2CN2CCCC(Cn3cncn3)C2)cc1 (centres undefined)	0.962%
Fc1ccc(CN2CCCN(Cc3cscn3)CC2)cc1	2.62%
Cn1ccnc1CNC(=O)c1ccnc(C2CCNCC2)c1	5.8%
CN(C)c1ncc(-c2cncn2CCc2ccc3c(c2)OCCO3)cn1	-1.04%
Cc1c[nH]nc1C1CCCN1Cc1ncc[nH]1 (centres undefined)	4.99%
N#Cc1cccc(CN2Cc3nccn3CC(CN3CCCC3)C2)c1 (centres undefined)	-135%
COc1ccc(C[C@H]2CN(C(=O)c3ccc(C)nc3)CC[C@@H]2OC)cc1	4.76%
CN1CC(=O)N(c2ccsc2)CC12CCN(S(C)(=O)=O)C2 (centres undefined)	-26.1%
CCC(CC)C(=O)N1CCOC2(COCCN(CC(=O)NC)C2)C1 (centres undefined)	2.35%
CC(C)CCN1CCC2(CC1)CN(C(=O)c1cnccn1)CCO2	-12.6%
CCc1ccc(CN2C[C@@H]3COC[C@H](NS(C)(=O)=O)[C@@H]3C2)o1	-2.01%
Cc1noc(C)c1CN1C[C@H](OCC2CCN(C)CC2)[C@H]2COC[C@H]21	-4.49%
N#Cc1ccccc1CN1C[C@@H]2CC[C@H]1CN(C(=O)c1cccnc1)C2	-0.849%
CCn1cc(-n2cc3nc(N(C)C)[nH]cc-3c2=O)cn1	10.2%
